The text below walks through data of ChEMBL document CHEMBL1136923, “Highly potent, orally available anti-inflammatory broad-spectrum chemokine inhibitors” (J Med Chem, 2009).

Data set [1] concerns THP-1. Put plainly: Endogenous chemoattractant activity at human THP1 cells assessed as cell migration at 1 nM after 2 hrs by microtiter format trans-well migration assay. The format is functional.
The target in data set [2] is T1, C-C chemokine receptor type 1 (Homo sapiens) (UniProt P32246).
T1 sequence (whole entry): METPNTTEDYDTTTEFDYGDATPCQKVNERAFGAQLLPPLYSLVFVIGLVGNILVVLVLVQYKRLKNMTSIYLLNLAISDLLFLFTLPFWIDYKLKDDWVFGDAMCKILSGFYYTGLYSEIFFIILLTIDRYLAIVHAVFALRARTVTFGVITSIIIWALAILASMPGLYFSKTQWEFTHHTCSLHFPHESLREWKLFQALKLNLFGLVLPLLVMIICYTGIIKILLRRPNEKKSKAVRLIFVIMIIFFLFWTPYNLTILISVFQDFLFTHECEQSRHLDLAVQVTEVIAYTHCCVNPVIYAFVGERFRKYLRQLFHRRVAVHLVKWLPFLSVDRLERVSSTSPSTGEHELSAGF
Put plainly: Antagonist activity at CCR1 in human THP1 cells assessed as inhibition of CCL3-induced chemotaxis at 1 nM after 2 hrs by microtiter format trans-well migration assay. Format: functional, cell-based. The conditions noted are these: THP-1. In a few lines: (§1)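 Microtiter trans-well migration assay in Gey's balanced salt solution with 1 mg/mL endotoxin-free BSA, no fetal calf serum. Migration ran 2 h at 37 °C. Compounds dissolved in DMSO and added to both top and bottom compartments, final DMSO 1%.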

In data set [3] the test system is Mus musculus. Put plainly: Antiinflammatory activity in mouse assessed as inhibition of LPS-induced TNFalpha upregulation at 0.075 mg, po measured 2 hrs after LPS challenge. The format is functional. In a few lines:
(§2)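 Murine sublethal endotoxemia: LPS given intraperitoneally, with serum TNF-α measured 2 h after the LPS injection as the end point. Compound was given subcutaneously or orally. Vehicle was 0.6% DMSO and 1% carboxymethylcellulose (final concentrations) in sterile water. Effect is reported as % relative to control.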

Data set [4] deals with T2, C5a anaphylatoxin chemotactic receptor 1 (Homo sapiens) (UniProt P21730).
T2 sequence (whole entry): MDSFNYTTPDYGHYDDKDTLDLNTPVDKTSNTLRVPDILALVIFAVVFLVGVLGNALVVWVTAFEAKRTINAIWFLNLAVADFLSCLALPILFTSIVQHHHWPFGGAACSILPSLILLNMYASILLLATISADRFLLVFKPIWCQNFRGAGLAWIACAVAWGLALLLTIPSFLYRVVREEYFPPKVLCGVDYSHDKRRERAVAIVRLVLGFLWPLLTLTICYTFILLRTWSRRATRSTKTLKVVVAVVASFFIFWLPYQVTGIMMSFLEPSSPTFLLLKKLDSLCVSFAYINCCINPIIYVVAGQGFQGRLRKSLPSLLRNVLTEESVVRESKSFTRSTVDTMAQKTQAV
Put plainly: Antagonist activity at C5a receptor in human PMNC assessed as inhibition of C5a-induced chemotaxis at 1 nM after 2 hrs by microtiter format trans-well migration assay. Format: functional. In a few lines:
as §1

Data set [5] has as its system THP-1. As to the kind of experiment: Endogenous chemoattractant activity at human THP1 cells assessed as cell migration at 1 uM after 2 hrs by microtiter format trans-well migration assay. The format is functional.
The target of data set [6] is C-X-C chemokine receptor type 4 (Homo sapiens) (UniProt P61073). As to the kind of experiment: Antagonist activity at CXCR4 in human THP1 cells assessed as inhibition of CXCL12-induced chemotaxis at 1 nM after 2 hrs by microtiter format trans-well migration assay. The format is functional, cell-based. To be noted: THP-1. In a few lines: as §1
Chain of C-X-C chemokine receptor type 4 (Homo sapiens) (P61073 whole entry): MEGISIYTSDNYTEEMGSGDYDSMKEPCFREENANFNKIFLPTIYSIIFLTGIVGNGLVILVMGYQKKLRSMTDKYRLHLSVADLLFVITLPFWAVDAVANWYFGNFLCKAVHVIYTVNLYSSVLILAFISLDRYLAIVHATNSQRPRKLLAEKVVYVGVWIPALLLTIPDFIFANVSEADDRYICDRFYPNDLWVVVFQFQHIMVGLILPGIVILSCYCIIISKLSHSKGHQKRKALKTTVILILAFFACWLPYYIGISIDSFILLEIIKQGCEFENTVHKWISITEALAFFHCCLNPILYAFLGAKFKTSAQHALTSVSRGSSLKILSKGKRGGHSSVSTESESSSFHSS
Data set [7] has the same target. Put plainly: Antagonist activity at CXCR4 in human THP1 cells assessed as inhibition of CXCL12-induced chemotaxis at 1000 nM after 2 hrs by microtiter format trans-well migration assay. To be noted: THP-1. The format is functional, cell-based. In a few lines:
as §1

Data set [8] has as its target C-C chemokine receptor type 5 (Homo sapiens) (UniProt P51681). As to the kind of experiment: Antagonist activity at CCR5 in human THP1 cells assessed as inhibition of CCL5-induced chemotaxis at 100 nM after 2 hrs by microtiter format trans-well migration assay. The format is functional, cell-based. To be noted: THP-1. In a few lines:
as §1

Data set [9] deals with T2, C5a anaphylatoxin chemotactic receptor 1 (Homo sapiens). Put plainly: Antagonist activity at C5a receptor in human PMNC assessed as inhibition of C5a-induced chemotaxis at 100 nM after 2 hrs by microtiter format trans-well migration assay. The format is functional. In a few lines: as §1
Data set [10] addresses C-C chemokine receptor type 5 (Homo sapiens) (UniProt P51681). Put plainly: Antagonist activity at CCR5 in human THP1 cells assessed as inhibition of CCL5-induced chemotaxis at 10 nM after 2 hrs by microtiter format trans-well migration assay. The format is functional, cell-based. The conditions noted are these: THP-1. In a few lines:
as §1

The test system of data set [11] is Mus musculus. As to the kind of experiment: Antiinflammatory activity in mouse assessed as inhibition of LPS-induced TNFalpha upregulation at 0.025 mg, po measured 2 hrs after LPS challenge. Format: functional. In a few lines:
as §2

For data set [12], the system named is Mus musculus. Put plainly: Antiinflammatory activity in mouse assessed as inhibition of LPS-induced TNFalpha upregulation at 0.0075 mg, sc measured 2 hrs after LPS challenge. The format is functional. In a few lines: as §2
Data set [13] deals with Mus musculus. Put plainly: Antiinflammatory activity in po dosed mouse assessed as inhibition of LPS-induced TNFalpha upregulation measured 2 hrs after LPS challenge. The format is functional.
Data set [14] concerns Mus musculus. Put plainly: Antiinflammatory activity in mouse assessed as inhibition of LPS-induced TNFalpha upregulation at 0.075 mg, sc measured 2 hrs after LPS challenge. The format is functional. In a few lines:
as §2

Data set [15] is described as follows: AUC (0 to t) in Sprague-Dawley rat at 1 mg/kg, iv administered as single dose. The format is ADME, organism-based, Plasma. Set-up: dose 1 mg/kg, route intravenous. To be noted: Sprague-Dawley, plasma. In a few lines: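 Male Sprague-Dawley rats, three per compound per route, single dose. IV vehicle 5% DMSO in 0.9% saline; oral gavage vehicle 1% carboxymethylcellulose in 0.9% saline; fed ad libitum. Plasma taken 5–480 min post-dose, extracted with 0.1% formic acid in acetonitrile, quantified by LC/MS/MS (positive mode). AUC(0–t) by linear/log trapezoidal rule; IV curve back-extrapolated assuming initial volume 0.26 L/kg.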

For data set [16], the system named is Mus musculus. As to the kind of experiment: Antiinflammatory activity in po dosed mouse assessed as inhibition of LPS-induced TNFalpha upregulation measured 2 hrs after LPS challenge relative to control. The format is functional. In a few lines: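 Murine sublethal LPS endotoxemia screen. LPS is injected intraperitoneally and serum TNF-α is measured 2 h later as the end point. Compound is given subcutaneously or orally in a vehicle of 0.6% DMSO plus 1% carboxymethylcellulose (final concentrations) in sterile water. Values are % relative to control.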

For data set [17], the target named is C-C chemokine receptor type 2 (Homo sapiens) (UniProt P41597). Put plainly: Antagonist activity at CCR2 in human THP1 cells assessed as inhibition of CCL2-induced chemotaxis at 1000 nM after 2 hrs by microtiter format trans-well migration assay. The format is functional, cell-based. The conditions noted are these: THP-1. In a few lines: as §1
Chain of C-C chemokine receptor type 2 (Homo sapiens) (P41597 whole entry, looked up): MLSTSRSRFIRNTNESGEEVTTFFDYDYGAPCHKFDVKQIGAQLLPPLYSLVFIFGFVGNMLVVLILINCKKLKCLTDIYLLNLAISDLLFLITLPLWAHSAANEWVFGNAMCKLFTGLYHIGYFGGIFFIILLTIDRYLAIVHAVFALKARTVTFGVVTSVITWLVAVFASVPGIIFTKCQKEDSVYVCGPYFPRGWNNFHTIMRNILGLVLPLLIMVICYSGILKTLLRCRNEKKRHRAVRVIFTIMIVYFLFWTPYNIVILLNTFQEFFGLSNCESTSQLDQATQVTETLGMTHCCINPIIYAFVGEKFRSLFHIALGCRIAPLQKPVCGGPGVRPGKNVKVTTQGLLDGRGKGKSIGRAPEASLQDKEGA
Data set [18] concerns the target T1, C-C chemokine receptor type 1 (Homo sapiens). As to the kind of experiment: Antagonist activity at CCR1 in human THP1 cells assessed as inhibition of CCL3-induced chemotaxis after 2 hrs by microtiter format trans-well migration assay. The format is functional, cell-based. The conditions noted are these: THP-1. In a few lines:
as §1

Chain of C-C chemokine receptor type 5 (Homo sapiens) (P51681 whole entry, looked up): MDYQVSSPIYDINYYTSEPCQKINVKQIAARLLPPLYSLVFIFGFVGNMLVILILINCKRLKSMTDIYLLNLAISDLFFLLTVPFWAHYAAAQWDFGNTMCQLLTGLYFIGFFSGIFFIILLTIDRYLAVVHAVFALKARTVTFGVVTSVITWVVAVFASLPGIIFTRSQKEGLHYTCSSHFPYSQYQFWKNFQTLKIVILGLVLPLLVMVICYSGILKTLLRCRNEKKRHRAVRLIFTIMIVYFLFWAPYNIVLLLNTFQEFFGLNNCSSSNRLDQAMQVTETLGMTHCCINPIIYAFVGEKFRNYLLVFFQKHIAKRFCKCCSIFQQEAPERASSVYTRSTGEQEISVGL

A word on the inhibition: it is the relative decrease from the control value, in per cent. By AUC(0-t) is commonly meant the area under the concentration-time curve up to a stated or last time point. Lower therefore signals less exposure. For the compound `CCCCCCCCCCC(C)(C)C(=O)N[C@H]1CCCCNC1=O`, the Activity is 4335% in data set [1] and 4626% in data set [5]. For the same compound, the inhibition in data set [2] is 92.5%; in [4] it was 17.5%; in data set [6] it was 99%; in [7] it was 112%; in data set [8], 92.5%; in [9] it was 16%. Moreover, the figures for the inhibition in data set [10] and in data set [17] were 102% and 97%, respectively. Moreover, the “inhibition (INH)” value in [3] was 80%; in data set [11] it was 44%; in data set [12], 63%; in [14] it was 66%; in data set [16] it was 70%. Moreover, the ED50 in data set [13] is 0.3 mg/kg; in data set [18], 0.15 nM. This compound gave an exposure AUC(0-t) in data set [15] of 395 ng·h/mL.
